Experiments:
[1] = molecular target: T1, Adrenergic receptor alpha-1 (Rattus norvegicus, UniProt P15823+P23944+P43140); experiment: Compound is evaluated for its ability to compete with [3H]prazosin for binding to Alpha-1 adrenergic receptor sites on rat cerebral cortical membranes at 100 nM concentration
T1 sequence (P15823 whole entry): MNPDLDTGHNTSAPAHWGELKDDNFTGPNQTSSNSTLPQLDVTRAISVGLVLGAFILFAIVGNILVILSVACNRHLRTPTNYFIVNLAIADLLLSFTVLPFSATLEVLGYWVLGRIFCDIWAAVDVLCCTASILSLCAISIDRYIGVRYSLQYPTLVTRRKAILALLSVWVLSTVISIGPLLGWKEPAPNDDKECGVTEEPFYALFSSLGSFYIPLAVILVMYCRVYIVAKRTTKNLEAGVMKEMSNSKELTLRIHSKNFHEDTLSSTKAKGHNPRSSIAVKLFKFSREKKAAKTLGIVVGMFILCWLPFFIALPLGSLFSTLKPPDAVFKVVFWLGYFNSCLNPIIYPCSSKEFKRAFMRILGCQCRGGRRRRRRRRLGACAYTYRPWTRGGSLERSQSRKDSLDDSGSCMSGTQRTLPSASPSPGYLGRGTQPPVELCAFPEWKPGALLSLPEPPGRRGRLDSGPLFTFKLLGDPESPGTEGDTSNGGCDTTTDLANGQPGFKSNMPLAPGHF
T1 sequence (P23944 whole entry): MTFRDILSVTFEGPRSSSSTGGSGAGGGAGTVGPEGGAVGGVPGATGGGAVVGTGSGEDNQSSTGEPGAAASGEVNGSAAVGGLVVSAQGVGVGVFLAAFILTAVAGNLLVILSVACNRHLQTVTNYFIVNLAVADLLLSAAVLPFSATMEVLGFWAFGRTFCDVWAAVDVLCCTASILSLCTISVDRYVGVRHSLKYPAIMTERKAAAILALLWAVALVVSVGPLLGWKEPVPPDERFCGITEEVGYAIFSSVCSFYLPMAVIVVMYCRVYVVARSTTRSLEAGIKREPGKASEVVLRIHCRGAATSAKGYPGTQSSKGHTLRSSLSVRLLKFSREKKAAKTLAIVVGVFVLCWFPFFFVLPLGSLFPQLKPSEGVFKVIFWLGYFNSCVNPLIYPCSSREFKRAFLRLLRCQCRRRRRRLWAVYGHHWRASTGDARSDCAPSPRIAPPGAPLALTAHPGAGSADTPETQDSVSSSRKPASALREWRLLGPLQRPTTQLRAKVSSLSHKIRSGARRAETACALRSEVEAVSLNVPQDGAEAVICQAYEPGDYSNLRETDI
T1 sequence (P43140 whole entry): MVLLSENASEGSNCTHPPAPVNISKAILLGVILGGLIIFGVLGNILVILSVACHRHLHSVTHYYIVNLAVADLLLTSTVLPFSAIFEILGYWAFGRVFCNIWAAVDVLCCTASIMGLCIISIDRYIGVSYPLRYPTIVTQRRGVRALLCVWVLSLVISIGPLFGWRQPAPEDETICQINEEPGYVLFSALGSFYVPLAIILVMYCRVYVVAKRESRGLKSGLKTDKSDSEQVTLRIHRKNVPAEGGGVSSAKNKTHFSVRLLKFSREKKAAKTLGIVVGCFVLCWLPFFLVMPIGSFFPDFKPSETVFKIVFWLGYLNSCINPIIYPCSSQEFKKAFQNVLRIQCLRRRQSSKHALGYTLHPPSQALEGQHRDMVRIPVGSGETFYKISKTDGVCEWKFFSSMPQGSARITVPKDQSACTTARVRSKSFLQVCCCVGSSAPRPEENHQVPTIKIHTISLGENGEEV

[2] = molecular target: T1, Adrenergic receptor alpha-1; experiment: Displacement of [3H]prazosin binding to Alpha-1 adrenergic receptor sites on rat cerebral cortical membranes at 100 nM concentration; format: cell membranes, Membrane
[3] = molecular target: T1, Adrenergic receptor alpha-1; experiment: Binding affinity at Alpha-1 adrenergic receptor sites on rat cerebral cortical membranes by [3H]prazosin displacement.
Procedure, shortened: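 Rat cortex membranes were washed and resuspended in 50 mM Tris pH 7.4 with 10 mM MgCl2, about 200–300 μg protein per tube. […] Nonspecific binding used 10 μM phentolamine. Tubes were run in duplicate, IC50 came from displacement curves, and there were 3–5 experiments or duplicate experiments.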

[4] = molecular target: T1, Adrenergic receptor alpha-1; experiment: Compound is evaluated for its ability to compete with [3H]prazosin for binding to Alpha-1 adrenergic receptor sites on rat cerebral cortical membranes at 10 nM concentration
[5] = molecular target: Adrenergic receptor alpha-1 (Rattus norvegicus) (UniProt P15823+P23944+P43140); experiment: Irreversible action of compound towards Alpha-1 adrenergic receptor on rat cerebral cortical membranes was determined at 1000 nM concentration; format: cell membranes; conditions: Membrane
Procedure, shortened: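 Cortical membranes in Tris/MgCl2 buffer were preincubated 1 h at 30 °C with compound or buffer alone. Isothiocyanates were run in 50 mM phosphate with 1 mM EDTA, pH 7. Membranes were diluted, kept 10 min on ice and washed by four centrifugations. […] Bmax came from Scatchard plots, at least 3 experiments.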

[6] = molecular target: T1, Adrenergic receptor alpha-1; experiment: Compound is evaluated for its ability to compete with [3H]prazosin for binding to Alpha-1 adrenergic receptor sites on rat cerebral cortical membranes at 1000 nM concentration

| SMILES | -Log IC50 [2] | -Log IC50 [3] | also measured |
| --- | --- | --- | --- |
| COc1cc2nc(N3CCN(C(=O)C4OC4c4ccccc4)CC3)nc(N)c2cc1OC (stereo unspecified) | – | – | -Log IC50 [1]: 7.88 |
| COc1cc2nc(N3CCN(C(=O)/C=C/c4ccc(N=C=S)cc4)CC3)nc(N)c2cc1OC | 6.99 | – | – |
| COc1cc2nc(N3CCN(C(=O)/C=C/c4ccccc4)CC3)nc(N)c2cc1OC | 9.16 | – | – |
| COc1cc2nc(N3CCN(C(=O)c4ccc(N=C=S)c(I)c4)CC3)nc(N)c2cc1OC | – | 7.29 | – |
| C/C=C/C=C/C(=O)N1CCN(c2nc(N)c3cc(OC)c(OC)cc3n2)CC1 | 8.36 | – | – |
| COc1cc2nc(N3CCN(C(=O)/C=C/c4cccc(F)c4)CC3)nc(N)c2cc1OC | – | 7.68 | – |
| COc1cc2nc(N3CCN(C(=O)/C(F)=C/c4ccccc4)CC3)nc(N)c2cc1OC | 7.4 | – | – |
| COC(=O)/C=C/C(=O)Nc1ccc(CCCCC(=O)N2CCN(c3nc(N)c4cc(OC)c(OC)cc4n3)CC2)cc1 | 8.35 | – | – |
| COc1cc2nc(N3CCN(C(=O)Nc4ccccc4)CC3)nc(N)c2cc1OC | – | 7.56 | – |
| COc1cc2nc(N3CCN(C(=O)COc4ccccc4)CC3)nc(N)c2cc1OC | – | 7.9 | – |
| COc1cc2nc(N3CCN(C(=O)C4CC4c4ccccc4)CC3)nc(N)c2cc1OC (stereo unspecified) | – | 9.29 | – |
| COc1cc2nc(N3CCN(C(=O)/C=C/C(=O)c4ccccc4)CC3)nc(N)c2cc1OC | – | 7.06 | – |
| COC(=O)/C=C/C(=O)Nc1ccc(/C=C/C(=O)N2CCN(c3nc(N)c4cc(OC)c(OC)cc4n3)CC2)cc1 | 7.53 | – | – |
| COc1cc2nc(N3CCN(S(=O)(=O)c4ccc(C)cc4)CC3)nc(N)c2cc1OC | – | 7.94 | – |
| COc1cc2nc(N3CCN(S(=O)(=O)c4cccs4)CC3)nc(N)c2cc1OC | – | 7.47 | – |
| COc1cc2nc(N3CCN(C(=O)/C=C/c4ccc(F)cc4)CC3)nc(N)c2cc1OC | 7.64 | – | – |
| COc1cc2nc(N3CCN(C(=O)c4ccc5ccccc5c4)CC3)nc(N)c2cc1OC | – | 7.31 | – |
| COc1cc2nc(N3CCN(/C(S)=N/c4ccc(N=[N+]=[N-])cc4)CC3)nc(N)c2cc1OC | – | 7.7 | – |
| COc1cc2nc(N3CCN(C(=O)/C=C/c4ccc(Cl)cc4)CC3)nc(N)c2cc1OC | – | 7.9 | – |
| COc1cc2nc(N3CCN(C(=O)CCc4ccccc4)CC3)nc(N)c2cc1OC | – | 8.47 | – |
| COc1cc2nc(N3CCN(C(=O)/C=C/c4ccc(NC(=O)CBr)cc4)CC3)nc(N)c2cc1OC | 7.17 | – | – |
| COc1cc2nc(N3CCN(/C(S)=N/C4CCCCC4)CC3)nc(N)c2cc1OC | – | 8.27 | – |
| COc1cc2nc(N3CCN(/C(S)=N/c4ccccc4)CC3)nc(N)c2cc1OC | – | 11.16 | – |
| COc1cc2nc(N3CCN(C(=O)/C=C/c4ccc(Br)cc4)CC3)nc(N)c2cc1OC | – | 7.1 | – |
| COc1cc2nc(N3CCN(/C(S)=N/c4ccc(NC(=S)N5CC5)cc4)CC3)nc(N)c2cc1OC | – | 7.01 | – |
| COc1cc2nc(N3CCN(C(=O)C4=CC5C=CC4CC5)CC3)nc(N)c2cc1OC (stereo unspecified) | – | – | -Log IC50 [4]: 8.12 |
| COc1cc2nc(N3CCN(C(=O)C4CC5C=CC4C5)CC3)nc(N)c2cc1OC (stereo unspecified) | – | – | -Log IC50 [4]: 8.8 |
| COc1cc2nc(N3CCN(C(=O)c4cccc(CCl)c4)CC3)nc(N)c2cc1OC | – | 7.93 | – |
| COC(=O)/C=C/C=C/C(=O)N1CCN(c2nc(N)c3cc(OC)c(OC)cc3n2)CC1 | – | – | Decrease in Bmax [5]: 0%; -Log IC50 [6]: 7.41 |
| COc1ccc(/C=C/C(=O)N2CCN(c3nc(N)c4cc(OC)c(OC)cc4n3)CC2)cc1 | 8.47 | – | – |

— ChEMBL document CHEMBL1124343 (J Med Chem, 1989)
